Data taken from ChEMBL document CHEMBL3400126, “Benzo-fused lactams from a diversity-oriented synthesis (DOS) library as inhibitors of scavenger receptor BI (SR-BI)-mediated lipid uptake” (Bioorg Med Chem Lett, 2015).
Values after ≈ are worked out from the molar mass of the structure shown. Blank lines part the entries; values can stand above or below the compound they belong to. Active and inactive are the calls of the source. The rule behind the calls is not given here.

Key:
[1] = biological target: T1, Scavenger receptor class B member 1 (Mus musculus) (UniProt Q61009); experiment: Inhibition of mouse SR-B1 overexpressed in CHO cells assessed as inhibition of transfer of the fluorescent lipid DiI from HDL particles to cells at 1 uM after 3 hrs; format: cell-based
T1 sequence (whole entry): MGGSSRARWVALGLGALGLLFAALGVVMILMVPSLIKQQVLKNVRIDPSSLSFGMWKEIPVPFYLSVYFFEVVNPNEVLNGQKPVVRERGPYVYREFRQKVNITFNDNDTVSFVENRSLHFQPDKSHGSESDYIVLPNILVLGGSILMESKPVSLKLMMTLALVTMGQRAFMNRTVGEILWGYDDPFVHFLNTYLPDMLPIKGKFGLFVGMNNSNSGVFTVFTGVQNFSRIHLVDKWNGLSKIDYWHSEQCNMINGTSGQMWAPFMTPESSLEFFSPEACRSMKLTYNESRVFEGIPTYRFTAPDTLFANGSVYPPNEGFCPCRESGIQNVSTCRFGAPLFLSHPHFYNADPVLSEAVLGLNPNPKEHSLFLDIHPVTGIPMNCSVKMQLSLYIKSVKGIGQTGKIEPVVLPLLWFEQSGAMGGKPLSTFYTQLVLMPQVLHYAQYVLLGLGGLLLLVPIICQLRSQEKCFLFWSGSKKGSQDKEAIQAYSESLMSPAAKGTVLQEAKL

L-type calcium channel = L-type calcium channel (Homo sapiens, UniProt O60840+Q01668+Q13698+Q13936); experiment: Inhibition of L-type calcium channel (unknown origin) at 10 uM
[2] = Stability in mouse plasma assessed as compound remaining at 5 uM after 5 hrs by UPLC-MS analysis; format: ADME, cell-free; details: read-out: Stability
In short: (§1)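 Compound incubated 5 h in human or mouse plasma; percent parent remaining determined.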

[3] = Stability in human liver microsomes assessed as compound remaining at 1 uM after 1 hr by UHPLC-MS analysis; format: ADME; details: read-out: Stability
In short: (§2)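 Compound incubated 1 h with mouse or human liver microsomes; percent parent remaining determined.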

[4] = Stability in human plasma assessed as compound remaining at 5 uM after 5 hrs by UPLC-MS analysis; format: ADME, cell-free; details: read-out: Stability; in short: as §1
[5] = Aqueous solubility of the compound in PBS at pH 7.4 with 1 % DMSO after 24 hrs by UPLC-MS analysis; format: physicochemical; details: for solubility at 24 h: PBS with 1% DMSO, pH 7.4; for solubility: buffer, pH 7.4, 24 h
[6] = biological target: T1, Scavenger receptor class B member 1 (Mus musculus); experiment: Inhibition of mouse SR-B1 overexpressed in CHO cells assessed as inhibition of receptor-mediated Alexa-594-labeled transferrin endocytosis up to 35 uM; format: cell-based
In short: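 Receptor-mediated endocytosis in IdlA[mSR-BI] cells followed by uptake of Alexa-594-labeled transferrin, compound tested at concentrations up to 35 μM.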

[7] = biological target: T2, Scavenger receptor class B member 1 (Mus musculus, UniProt Q61009); experiment: Activity at mouse SR-B1 overexpressed in CHO cells assessed as enhancement of binding of ALexa-488-labeled HDL particles to cells after 3 hrs
T2 sequence (Q61009 whole entry): T1 sequence (whole entry)

CHO = experiment: Cytotoxicity against CHO cells after 24 hrs by CellTiterGlo assay; format: cell-based, Cricetulus griseus; details: chinese hamster
In short: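 IdlA[mSR-BI] cells (CHO overexpressing mouse SR-BI) incubated with compound for 24 h; cellular ATP levels read by CellTiter-Glo luminescence.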

[8] = biological target: T2, Scavenger receptor class B member 1; experiment: (§3) Inhibition of mouse SR-B1 overexpressed in CHO cells assessed as inhibition of [3H]cholesteryl ester uptake into cells after 2 to 3 hrs by liquid scintillation counting; format: cell-based
In short: (§4)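 IdlA[mSR-BI] cells exposed to HDL carrying [³H]-labeled cholesteryl oleate ester; cellular uptake of [³H]CE measured across a compound dilution series, IC₅₀ from dose-response curve.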

[9] = Plasma protein binding in mouse at 5 uM after 5 hrs by equilibrium dialysis; format: ADME, cell-free; details: read-out: PPB (converted)
In short: (§5)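 Fraction bound to plasma proteins measured separately in human and mouse plasma.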

[10] = Stability in mouse liver microsomes assessed as compound remaining at 1 uM after 1 hr by UHPLC-MS analysis; format: ADME; details: read-out: Stability; in short: as §2
[11] = Plasma protein binding in human at 5 uM after 5 hrs by equilibrium dialysis; format: ADME, cell-free; details: read-out: PPB (converted); in short: as §5
[12] = biological target: T2, Scavenger receptor class B member 1; experiment: Inhibition of mouse SR-B1 overexpressed in CHO cells assessed as inhibition of transfer of the fluorescent lipid DiI from HDL particles to cells after 3 hrs; format: cell-based
In short: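 Primary assay: uptake of fluorescent lipid DiI from DiI-labeled HDL particles into IdlA[mSR-BI] cells, i.e. CHO cells overexpressing mouse SR-BI. Read-out is cell-associated DiI fluorescence. Compounds that quenched DiI-HDL fluorescence in a dose-dependent manner were excluded by counterscreen. 1 μM BLT-1 served as positive control.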

[13] = biological target: T1, Scavenger receptor class B member 1 (Mus musculus); experiment: as §3; format: cell-based; in short: as §4

inhibition [1]: > 70%
Structure (SMILES): CCCCCCC1CCC/C1=N\NC(N)=S (stereo not drawn)

inhibition at 10 µM (L-type calcium channel): 19%
remaining at 5 h, 5 µM [2]: > 99%
remaining at 1 h, 1 µM [3]: 10%
remaining at 5 h, 5 µM [4]: > 99%
solubility at 24 h [5]: 79 µM (≈ 44.8 µg/mL)
inhibition [6]: inactive
EC50 [7]: 400 nM
IC50 [8]: 250 nM
fraction unbound at 5 h, 5 µM [9]: 0.053
remaining at 1 h, 1 µM [10]: 25%
fraction unbound at 5 h, 5 µM [11]: 0.055
Structure (SMILES): CC(C)NC(=O)Nc1ccc2c(c1)C(=O)N([C@H](C)CO)C[C@@H](C)[C@H](CN(C)S(=O)(=O)c1ccc(Cl)cc1)O2
Activity (CHO): Non-toxic

solubility [5]: 0.1 µM (≈ 0.0653 µg/mL)
IC50 [12]: 180 nM
Structure (SMILES): C[C@@H]1CN([C@H](C)CO)C(=O)c2cc(NC(=O)Cc3cn(C)c4ccccc34)ccc2O[C@H]1CN(C)S(=O)(=O)c1ccc(Cl)cc1
Activity (CHO): Non-toxic

IC50 [8]: 5 nM
Structure (SMILES): C[C@H](C(=O)NC1CCCC1)N(C(=O)Cn1nnc(-c2ccc3c(c2)OCO3)n1)C1CCCCC1

solubility at 24 h [5]: 0.57 µM (≈ 0.257 µg/mL)
inhibition [13]: Active
Structure (SMILES): COCC(=O)n1ccc2cc(-c3csc(NC(=O)c4cc(OC)cc(OC)c4)n3)ccc21

IC50 [8]: 770 nM
Structure (SMILES): COc1c(NC(=O)C(=O)c2ccc(OCCN3CCOCC3)c3ccccc23)cc(C(C)(C)C)cc1NS(C)(=O)=O [ITX-5061]

solubility [5]: 79 µM (≈ 49.2 µg/mL)
IC50 [12]: 6400 nM
Structure (SMILES): C[C@@H]1CN([C@H](C)CO)C(=O)c2cc(NC(=O)Cc3cn(C)c4ccccc34)ccc2O[C@H]1CN(C)S(=O)(=O)c1cn(C)cn1
Activity (CHO): Non-toxic
